Reference: ChEMBL document CHEMBL1151279, “Sesquiterpenoids and norsesquiterpenoids from the Formosan soft coral Lemnalia laevis” (2005)
≈ marks a conversion by molar mass, not a printed value.

Key:
P388 = experiment: Cytotoxicity against mouse P388 cells; assay type: functional; settings: read-out: ED50 (the source's name)
Summary of the method: (§1)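 Cytotoxicity assay run as previously described, with test compounds at three concentrations (50, 5 and 0.5 µg/mL). HT29 cells are human colon adenocarcinoma. P-388 cells are mouse lymphocytic leukemia, supplied by J. M. Pezzuto.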

HT-29 = experiment: Cytotoxicity against human HT-29 cells; assay type: functional; settings: read-out: ED50 (the source's name); summary of the method: as §1

CC(=O)[C@H]1[C@@H](O)CCC2=C[C@@H](O)C[C@H](C)[C@]21C [LAEVINOL B]
EC50 (P388): > 5 µg/mL
EC50 (HT-29): > 5 µg/mL

CC(=O)[C@H]1C(=O)CCC2=C[C@@H](O)C[C@H](C)[C@]21C [LAEVINOL E]
EC50 (P388): > 5 µg/mL
EC50 (HT-29): > 5 µg/mL

CC(=O)[C@H]1[C@H](O)CCC2=C[C@@H](O)C[C@H](C)[C@]21C [LAEVINOL C]
EC50 (P388): > 5 µg/mL
EC50 (HT-29): > 5 µg/mL

CC(=O)[C@H]1[C@H](O)CC[C@]23O[C@H]2CC[C@H](C)[C@@]13C [LAEVINOL H]
EC50 (P388): > 5 µg/mL
EC50 (HT-29): > 5 µg/mL

CC(=O)O[C@@H]1C(=O)CCC2=CC(=O)C[C@H](C)[C@@]2(C)/C=C\1C (single isomer, unassigned) [LAEVINONE A]
EC50 (P388): > 5 µg/mL
EC50 (HT-29): > 5 µg/mL

C[C@H]1CCC=C2CCC(C(C)(O)CO)=C[C@@]21C (some centres not stated)
EC50 (P388): 0.21 µg/mL (≈ 0.888 µM)
EC50 (HT-29): 0.33 µg/mL (≈ 1.4 µM)

CC(=O)[C@H]1[C@@H](O)CCC2=C[C@H](O)C[C@H](C)[C@]21C [LAEVINOL D]
EC50 (P388): > 5 µg/mL
EC50 (HT-29): > 5 µg/mL

CC(=O)[C@H]1[C@H](O)CC[C@]23O[C@H]2[C@@H](O)C[C@H](C)[C@@]13C [LAEVINOL F]
EC50 (P388): > 5 µg/mL
EC50 (HT-29): > 5 µg/mL

CC(=O)[C@H]1[C@@H](OC=O)CCC2=C[C@@H](O)C[C@H](C)[C@]21C [LAEVINOL A]
EC50 (P388): > 5 µg/mL
EC50 (HT-29): > 5 µg/mL

CC(=O)[C@@H]1C(=O)CC[C@]23O[C@H]2[C@H](O)C[C@H](C)[C@@]13C
EC50 (P388): > 5 µg/mL
EC50 (HT-29): > 5 µg/mL

CC(=O)[C@H]1[C@H](O)CC[C@]23O[C@H]2[C@H](O)C[C@H](C)[C@@]13C [LAEVINOL G]
EC50 (P388): > 5 µg/mL
EC50 (HT-29): > 5 µg/mL
